According to ChEMBL document CHEMBL4382192, “Discovery of a potent dual ALK and EGFR T790M inhibitor” (Eur J Med Chem, 2017):

Columns and labels:
[1] = biological target: Serine/threonine-protein kinase pim-2 (Homo sapiens) (UniProt Q9P1W9); test: Binding affinity to wild-type human partial length PIM2 (M1 to E291 residues) expressed in bacterial expression system assessed as residual binding level at 1 uM by Kinomescan method relative to control
[2] = biological target: Leucine-rich repeat serine/threonine-protein kinase 2 (Homo sapiens) (UniProt Q5S007); test: Binding affinity to wild-type human partial length LRRK2 (H970 to E2527 residues) expressed in mammalian expression system assessed as residual binding level at 1 uM by Kinomescan method relative to control
[3] = biological target: MAP kinase-interacting serine/threonine-protein kinase 1 (Homo sapiens) (UniProt Q9BUB5); test: Binding affinity to wild-type human full length MKNK1 (M1 to L424 residues) expressed in mammalian expression system assessed as residual binding level at 1 uM by Kinomescan method relative to control
Outline: (§1)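 Single-point kinome-wide KINOMEscan binding panel, test compound at 1 μM, run by the provider's standard protocol.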

[4] = biological target: Maternal embryonic leucine zipper kinase (Homo sapiens) (UniProt Q14680); test: Binding affinity to wild-type human full length MELK (M1 to V651 residues) expressed in bacterial expression system assessed as residual binding level at 1 uM by Kinomescan method relative to control; outline: as §1
[5] = biological target: Transient receptor potential cation channel subfamily M member 6 (Homo sapiens) (UniProt Q9BX84); test: Binding affinity to wild-type human partial length TRPM6 (Q1723 to I1998 residues) expressed in mammalian expression system assessed as residual binding level at 1 uM by Kinomescan method relative to control
[6] = biological target: Serine/threonine-protein kinase VRK2 (Homo sapiens) (UniProt Q86Y07); test: Binding affinity to wild-type human partial length VRK2 (M1 to T336 residues) expressed in mammalian expression system assessed as residual binding level at 1 uM by Kinomescan method relative to control
[7] = biological target: Tyrosine-protein kinase Blk (Homo sapiens, UniProt P51451); test: Inhibition of recombinant full length His-tagged human Blk cytoplasmic domain expressed in Baculovirus expression system by Z-LYTE assay
[8] = biological target: Cyclin-dependent kinase 2 (Homo sapiens) (UniProt P24941); test: Binding affinity to wild-type human full length CDK2 (M1 to L298 residues) expressed in bacterial expression system assessed as residual binding level at 1 uM by Kinomescan method relative to control
[9] = system: Receptor-type tyrosine-protein kinase FLT3 (Homo sapiens), P36888 [UNDEFINED MUTATION]; test: Binding affinity to human partial length FLT3 ITD/D835V double mutant expressed in bacterial expression system assessed as residual binding level at 1 uM by Kinomescan method relative to control
Outline: (§2)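 Kinome-wide selectivity panel run by the KINOMEscan method, with the test compound at a single concentration of 1 μM. Wild-type and mutant kinases were profiled in the same screen.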

[10] = biological target: Serine/threonine-protein kinase MARK2 (Homo sapiens) (UniProt Q7KZI7); test: Binding affinity to wild-type human partial length MARK2 (M1 to R450 residues) expressed in bacterial expression system assessed as residual binding level at 1 uM by Kinomescan method relative to control
[11] = biological target: Epithelial discoidin domain-containing receptor 1 (Homo sapiens) (UniProt Q08345); test: Binding affinity to wild-type human partial length DDR1 (R565 to V876 residues) expressed in bacterial expression system assessed as residual binding level at 1 uM by Kinomescan method relative to control
[12] = Drug uptake in mouse plasma at 10 mg/kg, po after 8 hrs; assay type: ADME, organism-based
[13] = biological target: Vascular endothelial growth factor receptor 3 (Homo sapiens) (UniProt P35916); test: Binding affinity to wild-type human partial length FLT4 (E821 to E1196 residues) expressed in bacterial expression system assessed as residual binding level at 1 uM by Kinomescan method relative to control
[14] = biological target: Ribosomal protein S6 kinase alpha-1 (Homo sapiens) (UniProt Q15418); test: Binding affinity to wild-type human partial length N-terminal RSK1 Kinase domain 1 (M1 to E388 residues) expressed in bacterial expression system assessed as residual binding level at 1 uM by Kinomescan method relative to control
[15] = biological target: Phosphatidylinositol 4,5-bisphosphate 3-kinase catalytic subunit delta isoform (Homo sapiens) (UniProt O00329); test: Binding affinity to wild-type human partial length PIK3CD (R108 to Q1044 residues) expressed in mammalian expression system assessed as residual binding level at 1 uM by Kinomescan method relative to control
[16] = biological target: Casein kinase I isoform gamma-2 (Homo sapiens) (UniProt P78368); test: Binding affinity to wild-type human full length CSNK1G2 (M1 to K415 residues) expressed in bacterial expression system assessed as residual binding level at 1 uM by Kinomescan method relative to control
[17] = biological target: Tyrosine-protein kinase Fgr (Homo sapiens) (UniProt P09769); test: Binding affinity to wild-type human partial length FGR (L233 to T529 residues) expressed in bacterial expression system assessed as residual binding level at 1 uM by Kinomescan method relative to control
[18] = biological target: Serine/threonine-protein kinase TNNI3K (Homo sapiens) (UniProt Q59H18); test: Binding affinity to wild-type human full length TNNI3K (M1 to S835 residues) expressed in bacterial expression system assessed as residual binding level at 1 uM by Kinomescan method relative to control
[19] = biological target: RAF proto-oncogene serine/threonine-protein kinase (Homo sapiens) (UniProt P04049); test: Binding affinity to wild-type human partial length RAF1 (I330 to T640 residues) expressed in bacterial expression system assessed as residual binding level at 1 uM by Kinomescan method relative to control
[20] = biological target: Cyclin-dependent kinase 4 (Homo sapiens) (UniProt P11802); test: Binding affinity to wild-type human full length CDK4 (M1 to E303 residues) expressed in mammalian expression system assessed as residual binding level at 1 uM by Kinomescan method relative to control
[21] = biological target: Citron Rho-interacting kinase (Homo sapiens) (UniProt O14578); test: Binding affinity to wild-type human partial length CIT (M68 to E432 residues) expressed in bacterial expression system assessed as residual binding level at 1 uM by Kinomescan method relative to control
[22] = system: Mast/stem cell growth factor receptor Kit (Homo sapiens), P10721 [L576P]; test: Binding affinity to human partial length KIT L576P mutant (Y545 to D952 residues) expressed in bacterial expression system assessed as residual binding level at 1 uM by Kinomescan method relative to control; outline: as §2
[23] = biological target: Calcium/calmodulin-dependent protein kinase type IV (Homo sapiens) (UniProt Q16566); test: Binding affinity to wild-type human partial length CAMK4 (A22 to A322 residues) expressed in bacterial expression system assessed as residual binding level at 1 uM by Kinomescan method relative to control

Vascular endothelial growth factor receptor 3 (Homo sapiens), sequence (P35916 whole entry, the tested form may be a part): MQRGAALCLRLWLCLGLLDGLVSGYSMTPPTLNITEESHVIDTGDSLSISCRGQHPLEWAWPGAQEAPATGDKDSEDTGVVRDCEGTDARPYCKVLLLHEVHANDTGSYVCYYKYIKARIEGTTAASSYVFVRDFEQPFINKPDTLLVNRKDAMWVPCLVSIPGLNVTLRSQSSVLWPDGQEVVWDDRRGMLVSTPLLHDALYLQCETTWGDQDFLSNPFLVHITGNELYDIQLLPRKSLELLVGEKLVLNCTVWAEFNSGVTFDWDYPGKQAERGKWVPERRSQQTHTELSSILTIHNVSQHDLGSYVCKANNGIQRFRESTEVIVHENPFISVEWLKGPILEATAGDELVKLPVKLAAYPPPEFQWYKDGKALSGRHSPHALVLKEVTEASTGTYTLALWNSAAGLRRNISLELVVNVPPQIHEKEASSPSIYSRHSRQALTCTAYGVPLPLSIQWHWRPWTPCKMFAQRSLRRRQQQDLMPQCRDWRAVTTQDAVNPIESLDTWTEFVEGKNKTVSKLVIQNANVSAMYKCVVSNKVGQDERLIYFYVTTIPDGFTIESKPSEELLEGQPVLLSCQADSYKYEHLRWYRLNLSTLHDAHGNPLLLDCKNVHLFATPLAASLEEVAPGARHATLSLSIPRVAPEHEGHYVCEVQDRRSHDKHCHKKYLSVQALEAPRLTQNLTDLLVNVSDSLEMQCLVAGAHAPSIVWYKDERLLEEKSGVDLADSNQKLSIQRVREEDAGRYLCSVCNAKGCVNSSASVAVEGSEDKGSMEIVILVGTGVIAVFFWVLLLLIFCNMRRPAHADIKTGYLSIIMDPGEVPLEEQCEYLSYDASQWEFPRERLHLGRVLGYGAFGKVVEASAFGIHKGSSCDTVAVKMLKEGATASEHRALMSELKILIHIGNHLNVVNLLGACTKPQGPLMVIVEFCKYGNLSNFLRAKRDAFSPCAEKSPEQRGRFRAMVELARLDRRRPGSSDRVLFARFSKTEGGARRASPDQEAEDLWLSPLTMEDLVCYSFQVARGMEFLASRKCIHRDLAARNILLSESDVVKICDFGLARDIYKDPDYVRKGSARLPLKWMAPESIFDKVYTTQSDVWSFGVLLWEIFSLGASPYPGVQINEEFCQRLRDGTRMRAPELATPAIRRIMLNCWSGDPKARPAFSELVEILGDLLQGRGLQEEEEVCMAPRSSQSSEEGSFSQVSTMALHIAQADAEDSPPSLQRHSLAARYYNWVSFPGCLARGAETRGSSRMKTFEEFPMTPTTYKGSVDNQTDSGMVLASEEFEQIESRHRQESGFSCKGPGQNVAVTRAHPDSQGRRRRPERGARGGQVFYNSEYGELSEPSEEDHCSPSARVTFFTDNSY
Transient receptor potential cation channel subfamily M member 6 (Homo sapiens), sequence (Q9BX84 whole entry, the tested form may be a part): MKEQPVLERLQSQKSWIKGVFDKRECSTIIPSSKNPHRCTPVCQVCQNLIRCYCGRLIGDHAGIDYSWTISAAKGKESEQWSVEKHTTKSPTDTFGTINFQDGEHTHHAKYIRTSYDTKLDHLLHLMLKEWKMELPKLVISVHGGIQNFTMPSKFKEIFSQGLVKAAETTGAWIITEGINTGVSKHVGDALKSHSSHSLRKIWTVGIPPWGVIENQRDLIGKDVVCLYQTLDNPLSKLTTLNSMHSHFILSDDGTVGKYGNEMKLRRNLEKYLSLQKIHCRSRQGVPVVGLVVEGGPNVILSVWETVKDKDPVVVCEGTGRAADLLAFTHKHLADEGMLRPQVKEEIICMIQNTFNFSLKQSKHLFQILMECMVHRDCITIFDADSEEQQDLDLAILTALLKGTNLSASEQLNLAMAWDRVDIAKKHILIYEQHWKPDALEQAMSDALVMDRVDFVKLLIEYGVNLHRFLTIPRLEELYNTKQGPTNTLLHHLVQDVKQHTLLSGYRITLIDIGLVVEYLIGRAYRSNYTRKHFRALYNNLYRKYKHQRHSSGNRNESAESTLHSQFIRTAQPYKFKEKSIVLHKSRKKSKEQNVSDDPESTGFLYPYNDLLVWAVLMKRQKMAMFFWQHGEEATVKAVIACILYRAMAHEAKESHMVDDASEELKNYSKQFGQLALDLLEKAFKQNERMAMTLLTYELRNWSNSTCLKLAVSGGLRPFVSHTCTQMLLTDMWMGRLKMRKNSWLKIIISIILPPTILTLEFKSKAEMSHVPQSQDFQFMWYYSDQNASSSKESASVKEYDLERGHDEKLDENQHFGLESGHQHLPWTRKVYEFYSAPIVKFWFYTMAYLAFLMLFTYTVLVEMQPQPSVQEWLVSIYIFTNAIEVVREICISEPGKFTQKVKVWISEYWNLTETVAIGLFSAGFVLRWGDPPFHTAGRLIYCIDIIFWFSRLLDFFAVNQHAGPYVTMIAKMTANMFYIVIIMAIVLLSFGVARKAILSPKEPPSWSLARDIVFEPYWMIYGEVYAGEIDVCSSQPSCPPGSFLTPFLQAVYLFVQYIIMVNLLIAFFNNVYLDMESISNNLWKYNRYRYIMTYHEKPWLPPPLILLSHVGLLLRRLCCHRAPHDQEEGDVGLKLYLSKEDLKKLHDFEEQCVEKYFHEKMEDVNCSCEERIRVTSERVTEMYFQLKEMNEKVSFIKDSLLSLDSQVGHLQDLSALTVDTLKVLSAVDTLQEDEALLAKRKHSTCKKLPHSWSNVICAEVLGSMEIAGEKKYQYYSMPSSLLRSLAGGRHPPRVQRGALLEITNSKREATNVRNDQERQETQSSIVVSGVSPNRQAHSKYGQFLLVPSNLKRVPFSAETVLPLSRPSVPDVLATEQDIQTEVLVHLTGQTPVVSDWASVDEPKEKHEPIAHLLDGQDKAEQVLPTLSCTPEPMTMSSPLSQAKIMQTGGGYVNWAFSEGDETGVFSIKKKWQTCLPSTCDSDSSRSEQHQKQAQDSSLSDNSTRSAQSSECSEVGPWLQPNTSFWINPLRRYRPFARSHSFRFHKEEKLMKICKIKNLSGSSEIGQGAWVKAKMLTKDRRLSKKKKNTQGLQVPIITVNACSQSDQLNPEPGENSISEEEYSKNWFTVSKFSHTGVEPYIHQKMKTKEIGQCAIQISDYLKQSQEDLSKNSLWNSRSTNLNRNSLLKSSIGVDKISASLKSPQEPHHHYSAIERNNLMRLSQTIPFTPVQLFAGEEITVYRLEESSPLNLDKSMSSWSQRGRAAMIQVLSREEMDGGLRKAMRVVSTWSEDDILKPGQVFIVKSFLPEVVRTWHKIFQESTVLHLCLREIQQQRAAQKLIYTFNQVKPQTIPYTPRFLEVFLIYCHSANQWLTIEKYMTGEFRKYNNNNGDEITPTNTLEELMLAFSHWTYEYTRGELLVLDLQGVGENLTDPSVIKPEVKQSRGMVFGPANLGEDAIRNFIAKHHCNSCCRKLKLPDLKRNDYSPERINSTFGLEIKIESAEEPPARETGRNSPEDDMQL
MAP kinase-interacting serine/threonine-protein kinase 1 (Homo sapiens), sequence (Q9BUB5 whole entry, looked up, the tested form may be a part): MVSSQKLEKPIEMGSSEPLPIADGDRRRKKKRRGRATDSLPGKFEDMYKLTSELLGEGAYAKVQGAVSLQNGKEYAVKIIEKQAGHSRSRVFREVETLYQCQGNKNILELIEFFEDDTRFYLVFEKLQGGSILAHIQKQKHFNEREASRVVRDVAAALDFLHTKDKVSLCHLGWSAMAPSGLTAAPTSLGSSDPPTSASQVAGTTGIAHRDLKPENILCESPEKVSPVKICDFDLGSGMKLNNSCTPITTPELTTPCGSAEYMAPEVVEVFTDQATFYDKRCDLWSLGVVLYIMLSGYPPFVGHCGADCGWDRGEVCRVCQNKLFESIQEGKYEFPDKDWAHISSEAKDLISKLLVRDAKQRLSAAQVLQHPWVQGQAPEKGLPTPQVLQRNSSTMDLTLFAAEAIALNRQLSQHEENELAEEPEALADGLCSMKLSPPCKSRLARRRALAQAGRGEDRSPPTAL
Ribosomal protein S6 kinase alpha-1 (Homo sapiens), sequence (Q15418 whole entry, the tested form may be a part, canonical isoform): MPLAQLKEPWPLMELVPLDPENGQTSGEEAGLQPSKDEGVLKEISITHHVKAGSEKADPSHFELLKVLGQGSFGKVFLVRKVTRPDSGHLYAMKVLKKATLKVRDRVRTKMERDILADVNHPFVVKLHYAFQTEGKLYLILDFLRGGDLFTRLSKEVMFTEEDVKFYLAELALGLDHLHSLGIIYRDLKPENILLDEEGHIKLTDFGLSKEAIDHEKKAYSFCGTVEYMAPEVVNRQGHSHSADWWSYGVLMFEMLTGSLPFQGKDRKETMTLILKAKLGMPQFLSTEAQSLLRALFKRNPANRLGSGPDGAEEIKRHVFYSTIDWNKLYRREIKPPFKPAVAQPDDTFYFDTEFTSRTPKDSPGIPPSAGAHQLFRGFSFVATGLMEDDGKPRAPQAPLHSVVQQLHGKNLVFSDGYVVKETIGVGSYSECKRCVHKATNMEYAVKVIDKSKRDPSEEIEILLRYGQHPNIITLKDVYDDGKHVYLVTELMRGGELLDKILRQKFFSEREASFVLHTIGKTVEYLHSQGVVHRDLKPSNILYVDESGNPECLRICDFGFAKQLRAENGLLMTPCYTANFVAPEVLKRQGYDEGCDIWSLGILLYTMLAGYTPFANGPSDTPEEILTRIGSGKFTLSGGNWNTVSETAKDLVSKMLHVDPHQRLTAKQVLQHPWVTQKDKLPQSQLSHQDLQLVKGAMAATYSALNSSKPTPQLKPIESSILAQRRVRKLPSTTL
Casein kinase I isoform gamma-2 (Homo sapiens), sequence (P78368 whole entry, looked up, the tested form may be a part, canonical isoform): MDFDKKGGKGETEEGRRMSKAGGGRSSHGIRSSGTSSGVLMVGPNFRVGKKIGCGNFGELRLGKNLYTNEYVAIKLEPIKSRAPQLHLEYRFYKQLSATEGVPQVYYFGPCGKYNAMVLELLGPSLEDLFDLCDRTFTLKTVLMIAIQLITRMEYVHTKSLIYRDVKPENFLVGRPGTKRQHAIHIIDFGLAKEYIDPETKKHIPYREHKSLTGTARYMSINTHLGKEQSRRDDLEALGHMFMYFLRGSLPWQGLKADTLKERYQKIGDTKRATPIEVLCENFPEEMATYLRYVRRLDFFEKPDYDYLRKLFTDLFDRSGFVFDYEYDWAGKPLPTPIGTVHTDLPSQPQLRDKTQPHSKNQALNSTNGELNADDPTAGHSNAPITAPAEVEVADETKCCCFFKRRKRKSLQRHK

## C=CC(=O)Nc1cc(Nc2ncc(Cl)c(Nc3ccccc3S(=O)(=O)C(C)C)n2)c(OC)cc1N(C)CCN(C)C
[1]
  Activity: 100%
[2]
  Activity: 1.7%
[3]
  Activity: 90%
[4]
  Activity: 54%
[5]
  Activity: 52%
[6]
  Activity: 98%
[7]
  IC50: 8 nM
[8]
  Activity: 83%
[9]
  Activity: 12%
[10]
  Activity: 57%
[11]
  Activity: 16%
[12]
  concentration at 8 h: 10 nM
[13]
  Activity: 36%
[14]
  Activity: 4.3%
[15]
  Activity: 75%
[16]
  Activity: 74%
[17]
  Activity: 57%
[18]
  Activity: 100%
[19]
  Activity: 88%
[20]
  Activity: 99%
[21]
  Activity: 99%
[22]
  Activity: 9.1%
[23]
  Activity: 9.4%
